T cruzi repl: T. cruzi replication inhibition; T. cruzi beta-gal in NIH3T3, luminescence, 90 h; inhibition, % (no concentration beside the values); 1.4% of 300,000 active;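 active = mean inhibition across valid replicates above about 55%, limit read from the data; inconclusive = mean below that limit but half or more replicates reach it; inactive = mean below it, under half of replicates reach it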;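 note: signal also drops with host cell toxicity which is not excluded here; 0% = plate median of DMSO wells and 100% = zero luminescence signal; higher percent means less beta-gal luminescence so fewer parasites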
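assay system = mouse NIH/3T3 fibroblasts infected with β-gal-expressing T. cruzi Tulahuen C4 | input = 5,000 NIH/3T3 host cells per well | buffer or medium = DMEM plus 2% FBS | timing = 3 h host attachment, then at least 90 h co-culture | measured by = GalScreen luminescence, 60 min | evaluation = luminescence reflecting intracellular parasite burden, expressed as percent inhibition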
Beta apoptosis: blocks beta cell apoptosis; INS-1E cytokine-induced death, ATP luminescence, 48 h; percent of positive-control rescue, neutral wells zero; protection from apoptosis, % (test concentration not listed); 0.8% of 300,000 active; AID 435005;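 active = Every replicate reaches about 75%, or at least half do and their mean reaches it too, limit read from the data; inconclusive = At least half of replicates reach the limit but their mean does not; inactive = Under half of replicates reach the limit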;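 note: 0% = cytokine-treated negative control wells and 100% = positive control rescue; higher means more ATP so stronger rescue from cytokine killing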
HIF act: HIF pathway transcriptional activation; 0.32% of 300,000 active; activation, % at 7.5 µM (by protocol); U2OS HRE-luciferase reporter, luminescence; normalized: DMSO 0%, desferrioxamine 100%;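 active = mean activation of at least 10% of the iron chelator positive control signal, with at least half of replicates also reaching 10%; inconclusive = mean and replicate majority disagree about reaching 10%; inactive = mean and most replicates under 10%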
PolyA inh: blocks polyadenylation in yeast reporter cells; S. cerevisiae SKY197-pL101 polyadenylation reporter, beta-gal luminescence; efflux-impaired pdr1/pdr3 knockout yeast; score 100 = 6 SD above DMSO; activity score, % at 12 µM; 0.02% of 300,000 active;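 active = lowest replicate activity score at least 50, where 100 means six control SD above control mean; inconclusive = lowest score under 50 but half or more replicates reach 50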;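 note: yeast exposed to compound for 9 h at 30 °C; higher score means more reporter readthrough which indicates perturbed polyadenylation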
CSC inhib: cancer stem cell inhibition | cancer stem cell-like cells viability, luminescence | inhibition, % at 7.5 µM | 1.1% of 300,000 active; in the data active = inhibition above about 75%; inconclusive = no clear call, values can overlap the other calls; tested in HMLE shEcad cells
Calb FLC: C. albicans growth modulation with fluconazole; C. albicans CaCi-2 + fluconazole, Alamar Blue growth, 48 h; growth inhibition, % (concentration not given with the values); 0.57% of 300,000 active; AID 1979;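 active = growth inhibition above about 58% in most replicates, limit read from the data, passing the limit was not always enough; inconclusive = exactly half the replicates above a set limit; inactive = most replicates below a set limit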;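 note: all wells also contain fluconazole at 8 µg/ml as a sub-toxic cotreatment; 0% = median of DMSO wells and 100% = median of geldanamycin control wells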
Active calls of the source: *; ? = inconclusive; · = no result given. Shown are actives, neighbours in structure and some others; about 3.1% of the full set was active somewhere.

SMILES	T cruzi repl	Beta apoptosis	HIF act	PolyA inh	CSC inhib	Calb FLC
O=C(Cn1c2ccc(F)cc2c2nc3n(c(=O)c21)CCS3)Nc1ccc(Cl)cc1F	19.1	15.3	-3.5	7.5	-6.5	3.2
C/C(=N\N(Cc1ccccc1)c1ccccc1)c1cccnc1	62.3*	-3.3	-0.4	-1.9	-17.9	-20.9
COc1cccc(-c2cc(C(=O)Nc3ccc4c(c3)OCO4)no2)c1	3.6	·	1.6	-4.7	46.7	-8.2
Cc1ccc2nc(N(CCCN(C)C)C(=O)c3ccc(S(=O)(=O)N4CCc5ccccc5C4)cc3)sc2c1	28.2	113.5*	-2.6	13.3	6.2	-1.4
Cc1ccc2nc(-c3ccc(NC(=S)NC(=O)C(C)C)cc3)sc2c1	45.5	4.1	2.4	-7.7	5.3	-5.7
Cc1ccc(NC(=O)COc2ccccc2CNC(C)(C)CC(C)(C)C)cc1	61.1*	34.3	-0.7	-9.4	12.5	-26.0
Cc1ccc2sc(N(CCN(C)C)C(=O)c3ccc(S(=O)(=O)N4CC(C)OC(C)C4)cc3)nc2c1C (stereo not drawn)	30.8	-3.9	0.3	-0.9	3.1	-6.4
CN(C)C(=O)c1cn(-c2ccc(Cl)cc2)c(=O)c2ccccc12	-7.7	-3.9	-0.2	9.2	4.1	-3.7
COc1ccc(/C=C/c2nc3ccccc3c(=O)o2)cc1	-6.5	-5.6	-6.3	18.4	9.4	-13.2
CSc1cccc(NC(=S)N(Cc2ccc(C)cc2)Cc2ccccn2)c1	55.3*	4.8	1.7	10.5	3.1	15.1
COc1ccc2cc(/C(C)=N/NC(=S)Nc3cc(S(=O)(=O)N4CCOCC4)ccc3N3CCOCC3)ccc2c1	68.9*	0.1	0.7	14.5	-2.1	-9.6
Cc1n[nH]c(=S)n(NC(=O)/C=C/C(=O)Nn2c(=S)[nH]nc(C)c2=O)c1=O	12.1	·	-0.8	-1.3	·	-7.3
CN(/N=C/c1ccc(O)cc1O)c1nc(-c2ccccc2)cc(-c2ccccc2)n1	?	3.6	0.2	-7.8	88.8*	18.2
Cn1c(-c2ccsc2)c(-c2cccs2)c2cc(Br)ccc21	·	-14.3	·	·	80.5*	·
O=C(NCc1cccnc1)c1ccc(COc2ccccc2Br)cc1	12.4	18.7	0.2	-12.0	29.4	39.1
CCCCCCSc1ccc([C@@H]2[C@@H]3C(=O)N(C)C(=O)[C@@H]3[C@]3(C(=O)OC)CCCCN23)cc1OC	10.5	9.4	-0.1	?	105.4*	9.1
Cc1cc(-c2ccc(S(=O)(=O)N(C)c3ccc(C)c(C)c3)s2)on1	-1.9	14.8	-0.7	-13.0	70.6	11.7
CNC(=O)c1cc2cc(OC)ccc2oc1=O	-10.4	2.4	0.1	-4.8	-8.6	-18.5
CC(C)CC1Nc2ncnc(N3CCN(c4ccccc4)CC3)c2N(Cc2ccccc2)C1=O (stereo not drawn)	24.7	-3.0	0.0	83.6*	21.4	9.2
CCN1CCN(c2ccc(S(=O)(=O)N3CCOCC3)cc2NC(=O)C(C)Oc2ccc(Cl)cc2)CC1 (stereo not drawn)	35.3	·	-0.3	2.5	9.9	-5.3
CN1CCN(c2ccc(S(=O)(=O)N3CCCCC3)cc2NC(=O)/C=C/c2ccc(Cl)c([N+](=O)[O-])c2)CC1	59.7*	·	-0.3	-6.8	98.4*	1.3
CCOC(=O)c1c(C)sc2c1N(C(=O)CCl)c1cc(Cl)ccc1S2	26.9	-0.1	2.1	-9.3	129.8*	1.5
COc1cccc(/C=N/n2c(N)c(S(=O)(=O)c3cccs3)c3nc4ccccc4nc32)c1OC	35.3	28.1	0.0	-14.1	5.2	-0.6
CCN(c1ccc2c(c1)OCO2)S(=O)(=O)c1cc(Br)cc2c1N(C(C)=O)CC2	63.5*	·	-0.1	-10.1	·	-10.8
CN(CC(=O)Nc1ccc(F)c(Cl)c1)S(=O)(=O)c1ccc2c(c1)n(C)c(=O)c(=O)n2C	-19.2	-0.9	-0.4	21.8	-9.2	-1.4
SMILES	T cruzi repl	Beta apoptosis	HIF act	PolyA inh	CSC inhib	Calb FLC
C[C@H]1[C@H](C)CC[C@]2(C)CC[C@]3(C)C(=CC[C@@H]4[C@@]5(C)CC[C@@H](O)[C@](C)(C(=O)O)[C@@H]5CC[C@]43C)[C@H]12	0.6	-4.4	-0.3	-6.6	76.5*	·
Cc1cc(C(=O)CCl)c(C)n1CCc1ccc(Cl)cc1	61.6*	27.8	0.4	-55.4	116.0*	-32.0
CCc1ccc(N=C2NC(=O)/C(=C/c3cc(OC)c(O)c(OC)c3)S2)cc1	0.7	3.2	-0.8	91.2*	68.2	52.7
O=C(CSc1ccc2nnc(-c3ccccn3)n2n1)Nc1ccc(F)cc1F	-5.1	-0.9	-0.5	5.8	-16.0	3.9
Cc1ccc(C)c(S(=O)(=O)N2CCCOC2CNC(=O)C(=O)NCc2ccc3c(c2)OCO3)c1 (stereo not drawn)	10.2	-6.8	-0.7	4.5	5.9	-5.5
CCCOc1cccc(C(=O)N/N=C/c2coc3ccccc3c2=O)c1	·	-5.3	·	·	-8.3	108.4*
COc1cccc(NC(=O)Nc2nc(SC(C)(C)C)ns2)c1	26.9	·	1.4	14.9	95.6*	3.4
Nn1c(SCC(=O)Nc2ccc(N3CCOCC3)cc2)nnc1-c1ccccc1F	·	-7.1	·	·	-7.8	·
Cc1ccc(C(=O)N2CCCC(CCC(=O)NCc3ccccc3F)C2)cn1 (stereo not drawn)	-8.7	-1.7	0.1	-0.1	-5.6	5.5
COc1ccc(CNCc2ccc(C(F)(F)F)cc2)cc1OC	-12.7	-2.4	0.1	9.0	-11.2	-7.7
O=C(NC(NC(=S)Nc1ccc(Cl)cc1Cl)C(Cl)(Cl)Cl)c1cccc([N+](=O)[O-])c1 (stereo not drawn)	73.9*	96.8*	-0.7	2.3	128.0*	-8.8
Cc1ncc(CN2CCCC(CCC(=O)NCc3ccccc3F)C2)s1 (stereo not drawn)	61.0*	-10.0	0.1	-11.3	-14.7	-2.5
O=C1/C(=C\c2cccc(O)c2)SC(=S)N1Cc1ccccc1	9.0	-5.8	-6.8	-2.6	19.9	5.7
Cc1ccc(-c2cn(-c3ccc(OC(F)F)cc3)c3[n+]2CCCCC3)cc1	49.0	99.9*	-0.4	-15.6	-1.9	?
CN1/C(=C\C(=O)C[n+]2ccc3ccccc3c2)C(C)(C)c2ccccc21	61.1*	·	-0.6	-6.9	·	-2.0
N#CC(C#N)=C(Nc1ccc(F)cc1)SCc1cccc(Br)c1	-53.3	105.3*	-0.1	-6.1	118.8*	?
O=C(Nc1cccc(Cl)c1N1CCCCC1)c1ccc2c(c1)OCCO2	29.1	6.1	-1.7	3.5	?	0.3
CN(C)CCN(C(=O)c1cc(Cl)sc1Cl)c1nc2ccc(F)cc2s1	56.1*	-6.8	2.3	-1.2	-14.3	-0.4

Compound activity deposited in PubChem BioAssay by Broad Institute.
